Legend:
Acinetobacter baumannii [1] = assay: Synergistic antibacterial activity against Acinetobacter baumannii PR440 producing OXA-23/24/40 assessed as meropenem MIC at 4 ug/ml by broth microdilution method; format: functional; conditions: dose 4 µg/ml
Acinetobacter baumannii [2] = assay: Antibacterial activity against ADC deleted Acinetobacter baumannii by broth microdilution method; format: functional
Escherichia coli [3] = assay: Antibacterial activity against Escherichia coli DH10B transfected with pBR322-catI-KPC-2 by broth microdilution method; format: functional
Acinetobacter baumannii [4] = assay: Synergistic antibacterial activity against Acinetobacter baumannii PR476 producing OXA-24/40 assessed as cefepime MIC at 4 ug/ml by broth microdilution method; format: functional; conditions: dose 4 µg/ml
Bacteria [5] = assay: Inhibition of bacteria PDC-3 assessed as second order rate constant K2/K using nitrocefin as substrate
Escherichia coli [6] = assay: Synergistic antibacterial activity against Escherichia coli DH10B transfected with pBC SK (-) PDC-3 assessed as meropenem MIC at 4 ug/ml by broth microdilution method; format: functional; conditions: dose 4 µg/ml
Procedure, shortened: (§1)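 Broth microdilution per CLSI guidelines, using custom frozen panels. […] Each partner drug was also tested alone. MICs were run in triplicate and the modal value is reported.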

Klebsiella pneumoniae [7] = assay: Synergistic antibacterial activity against Klebsiella pneumoniae CAV 1543 producing OXA-48 assessed as meropenem MIC at 4 ug/ml by broth microdilution method; format: functional; conditions: dose 4 µg/ml
Acinetobacter baumannii [8] = assay: Synergistic antibacterial activity against Acinetobacter baumannii PR448 producing OXA-23 assessed as cefepime MIC at 4 ug/ml by broth microdilution method; format: functional; conditions: dose 4 µg/ml
Bacteria [9] = tested on: Bacteria
Pseudomonas aeruginosa [10] = assay: Synergistic antibacterial activity against Pseudomonas aeruginosa CL232 assessed as cefepime MIC at 4 ug/ml by broth microdilution method; format: functional; conditions: dose 4 µg/ml
Acinetobacter baumannii [11] = assay: Synergistic antibacterial activity against ADC deleted Acinetobacter baumannii transfected with pWH1266 producing OXA-24/40 assessed as cefepime MIC at 4 ug/ml by broth microdilution method; format: functional; conditions: dose 4 µg/ml
Klebsiella pneumoniae [12] = assay: Synergistic antibacterial activity against Klebsiella pneumoniae 11978 producing OXA-48 assessed as cefepime MIC at 4 ug/ml by broth microdilution method; format: functional; conditions: dose 4 µg/ml; procedure, shortened: as §1
Acinetobacter baumannii [13] = assay: Synergistic antibacterial activity against Acinetobacter baumannii PR474 producing OXA-23/24/40 assessed as cefepime MIC at 4 ug/ml by broth microdilution method; format: functional; conditions: dose 4 µg/ml
Klebsiella pneumoniae [14] = assay: Synergistic antibacterial activity against Klebsiella pneumoniae 660/1568 producing KPC-3 assessed as meropenem MIC at 4 ug/ml by broth microdilution method; format: functional; conditions: dose 4 µg/ml; procedure, shortened: as §1
Bacteria [15] = assay: Inhibition of bacteria OXA-48 assessed as Koff rate using nitrocefin as substrate incubated for 30 mins
Acinetobacter baumannii [16] = assay: Synergistic antibacterial activity against Acinetobacter baumannii PR440 producing OXA-23/24/40 assessed as cefepime MIC at 4 ug/ml by broth microdilution method; format: functional; conditions: dose 4 µg/ml
Acinetobacter baumannii [17] = assay: Synergistic antibacterial activity against ADC deleted Acinetobacter baumannii assessed as meropenem MIC at 4 ug/ml by broth microdilution method; format: functional; conditions: dose 4 µg/ml
Bacteria [18] = assay: Inhibition of bacteria ADC-7 assessed as Koff rate using nitrocefin as substrate incubated for 30 mins
Acinetobacter baumannii [19] = assay: Synergistic antibacterial activity against Acinetobacter baumannii PR420 producing OXA-23/24/40 assessed as meropenem MIC at 4 ug/ml by broth microdilution method; format: functional; conditions: dose 4 µg/ml
Klebsiella pneumoniae [20] = assay: Synergistic antibacterial activity against Klebsiella pneumoniae NY BS producing OXA-232 assessed as cefepime MIC at 4 ug/ml by broth microdilution method; format: functional; conditions: dose 4 µg/ml
Klebsiella pneumoniae [21] = assay: Synergistic antibacterial activity against Klebsiella pneumoniae 972/1910 producing KPC-3 assessed as cefepime MIC at 4 ug/ml by broth microdilution method; format: functional; conditions: dose 4 µg/ml
Klebsiella pneumoniae [22] = assay: Synergistic antibacterial activity against Klebsiella pneumoniae 1084/1957 producing KPC-3 assessed as cefepime MIC at 4 ug/ml by broth microdilution method; format: functional; conditions: dose 4 µg/ml; procedure, shortened: as §1
Escherichia coli [23] = assay: Antibacterial activity against Escherichia coli DH10B transfected with pBC SK (-) KPC-2 by broth microdilution method; format: functional
Acinetobacter baumannii [24] = assay: Synergistic antibacterial activity against Acinetobacter baumannii PR323 producing OXA-24/40 assessed as cefepime MIC at 8 ug/ml by broth microdilution method; format: functional; conditions: dose 8 µg/ml
Klebsiella pneumoniae [25] = assay: Synergistic antibacterial activity against Klebsiella pneumoniae CAV 1636 producing OXA-181 assessed as cefepime MIC at 8 ug/ml by broth microdilution method; format: functional; conditions: dose 8 µg/ml
Klebsiella pneumoniae [26] = assay: Synergistic antibacterial activity against Klebsiella pneumoniae 660/1568 producing KPC-3 assessed as cefepime MIC at 8 ug/ml by broth microdilution method; format: functional; conditions: dose 8 µg/ml; procedure, shortened: as §1
Acinetobacter baumannii [27] = assay: Synergistic antibacterial activity against Acinetobacter baumannii PR408 producing OXA-24/40 assessed as cefepime MIC at 8 ug/ml by broth microdilution method; format: functional; conditions: dose 8 µg/ml
Pseudomonas aeruginosa [28] = assay: Synergistic antibacterial activity against Pseudomonas aeruginosa 839 assessed as meropenem MIC at 8 ug/ml by broth microdilution method; format: functional; conditions: dose 8 µg/ml
Klebsiella pneumoniae [29] = assay: Synergistic antibacterial activity against Klebsiella pneumoniae 440/1360 producing KPC-2 assessed as meropenem MIC at 8 ug/ml by broth microdilution method; format: functional; conditions: dose 8 µg/ml; procedure, shortened: as §1
Klebsiella pneumoniae [30] = assay: Synergistic antibacterial activity against Klebsiella pneumoniae 729/1679 producing KPC-3 assessed as meropenem MIC at 8 ug/ml by broth microdilution method; format: functional; conditions: dose 8 µg/ml; procedure, shortened: as §1
Acinetobacter baumannii [31] = assay: Synergistic antibacterial activity against ADC deleted Acinetobacter baumannii transfected with pWH1266 producing OXA-24/40 assessed as meropenem MIC at 8 ug/ml by broth microdilution method; format: functional; conditions: dose 8 µg/ml
Acinetobacter baumannii [32] = assay: Synergistic antibacterial activity against Acinetobacter baumannii PR448 producing OXA-23 assessed as cefepime MIC at 8 ug/ml by broth microdilution method; format: functional; conditions: dose 8 µg/ml
Procedure, shortened: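 Broth microdilution per CLSI guidelines in frozen panels. Test compound held at fixed 8 mg/L while the partner β-lactam concentration was increased. Run in triplicate; modal MIC reported.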

Escherichia coli [33] = assay: Synergistic antibacterial activity against Escherichia coli DH10B transfected with pBC SK (-) OXA-48 assessed as meropenem MIC at 8 ug/ml by broth microdilution method; format: functional; conditions: dose 8 µg/ml; procedure, shortened: as §1
Escherichia coli [34] = assay: Synergistic antibacterial activity against Escherichia coli DH10B assessed as meropenem MIC at 8 ug/ml by broth microdilution method; format: functional; conditions: dose 8 µg/ml
Escherichia coli [35] = assay: Synergistic antibacterial activity against Escherichia coli DH10B transfected with pBC SK (-) OXA-48 assessed as cefepime MIC at 8 ug/ml by broth microdilution method; format: functional; conditions: dose 8 µg/ml; procedure, shortened: as §1
Pseudomonas aeruginosa [36] = assay: Synergistic antibacterial activity against Pseudomonas aeruginosa CL232 assessed as cefepime MIC at 8 ug/ml by broth microdilution method; format: functional; conditions: dose 8 µg/ml
Escherichia coli [37] = assay: Synergistic antibacterial activity against Escherichia coli DH10B transfected with pBC SK (-) KPC-3 assessed as cefepime MIC at 8 ug/ml by broth microdilution method; format: functional; conditions: dose 8 µg/ml
Escherichia coli [38] = assay: Synergistic antibacterial activity against Escherichia coli DH10B transfected with pBC SK (-) KPC-3 assessed as meropenem MIC at 8 ug/ml by broth microdilution method; format: functional; conditions: dose 8 µg/ml
Acinetobacter baumannii [39] = assay: Synergistic antibacterial activity against Acinetobacter baumannii PR476 producing OXA-24/40 assessed as meropenem MIC at 8 ug/ml by broth microdilution method; format: functional; conditions: dose 8 µg/ml
Klebsiella pneumoniae [40] = assay: Synergistic antibacterial activity against Klebsiella pneumoniae 1315/2198 producing KPC-3 assessed as cefepime MIC at 8 ug/ml by broth microdilution method; format: functional; conditions: dose 8 µg/ml; procedure, shortened: as §1

Row | Structure (SMILES) | MIC (Acinetobacter baumannii [1]) [µg/mL] | MIC (Escherichia coli [3]) [µg/mL] | MIC (Acinetobacter baumannii [4]) [µg/mL] | K (Bacteria [5]) | MIC (Escherichia coli [6]) [µg/mL] | MIC (Klebsiella pneumoniae [7]) [µg/mL] | MIC (Acinetobacter baumannii [8]) [µg/mL] | MIC (Pseudomonas aeruginosa [10]) [µg/mL] | MIC (Acinetobacter baumannii [11]) [µg/mL] | MIC (Klebsiella pneumoniae [12]) [µg/mL] | MIC (Acinetobacter baumannii [13]) [µg/mL] | MIC (Klebsiella pneumoniae [14]) [µg/mL] | MIC (Acinetobacter baumannii [16]) [µg/mL] | MIC (Acinetobacter baumannii [17]) [µg/mL] | K (Bacteria [18]) | MIC (Acinetobacter baumannii [19]) [µg/mL] | MIC (Klebsiella pneumoniae [20]) [µg/mL] | MIC (Klebsiella pneumoniae [21]) [µg/mL] | MIC (Klebsiella pneumoniae [22]) [µg/mL] | further results
1 | NC(=O)[C@@H]1CC[C@@H]2CN1C(=O)N2OS(=O)(=O)[O-].[Na+] [AVIBACTAM SODIUM] | > 16 | > 16 | 2 | 2.9 10^4/M/s | ≤ 0.12 | ≤ 0.12 | 16 | > 16 | > 16 | 0.25 | > 16 | ≤ 0.12 | 16 | ≤ 0.12 | 3.5 10^-4/s | > 16 | 0.5 | ≤ 0.12 | ≤ 0.12 | MIC (Acinetobacter baumannii [2]): 16 µg/mL; T1/2 (Bacteria [9]): 30.4 h; K (Bacteria [15]): 1.2 10^-5/s
2 | O.O=C(NC1CCNCC1)[C@@H]1CC[C@@H]2CN1C(=O)N2OS(=O)(=O)O [RELEBACTAM] | > 16 | > 16 | 2 | 4.6 10^4/M/s | ≤ 0.12 | 8 | 16 | 16 | > 16 | 2 | > 16 | ≤ 0.12 | > 16 | ≤ 0.12 | 3 10^-4/s | > 16 | 2 | 0.25 | 0.25 | MIC (Escherichia coli [23]): > 16 µg/mL
3 | O=C(NNC(=O)[C@@H]1CC[C@@H]2CN1C(=O)N2OS(=O)(=O)O)[C@@H]1CCCNC1 [ZIDEBACTAM] | > 16 | – | 1 | 4.8 10^5/M/s | ≤ 0.12 | ≤ 0.12 | 4 | 16 | 16 | ≤ 0.12 | 8 | ≤ 0.12 | 16 | ≤ 0.12 | 1.1 10^-3/s | > 16 | ≤ 0.12 | ≤ 0.12 | ≤ 0.12 | MIC (Acinetobacter baumannii [24]): 4 µg/mL; MIC (Klebsiella pneumoniae [25]): ≤ 0.12 µg/mL; MIC (Klebsiella pneumoniae [26]): ≤ 0.12 µg/mL; MIC (Acinetobacter baumannii [27]): 16 µg/mL; MIC (Pseudomonas aeruginosa [28]): ≤ 0.12 µg/mL; MIC (Klebsiella pneumoniae [29]): ≤ 0.12 µg/mL; MIC (Klebsiella pneumoniae [30]): ≤ 0.12 µg/mL; MIC (Acinetobacter baumannii [31]): > 16 µg/mL; MIC (Acinetobacter baumannii [32]): 8 µg/mL; MIC (Escherichia coli [33]): ≤ 0.12 µg/mL; MIC (Escherichia coli [34]): ≤ 0.12 µg/mL; MIC (Escherichia coli [35]): ≤ 0.12 µg/mL; MIC (Pseudomonas aeruginosa [36]): 16 µg/mL; MIC (Escherichia coli [37]): ≤ 0.12 µg/mL; MIC (Escherichia coli [38]): ≤ 0.12 µg/mL; MIC (Acinetobacter baumannii [39]): 0.25 µg/mL; MIC (Klebsiella pneumoniae [40]): ≤ 0.12 µg/mL

From ChEMBL document CHEMBL5247575 (J Med Chem, 2018)
